This note sets out measurements from ChEMBL document CHEMBL5653630, “Activation of the p53-MDM4 regulatory axis defines the anti-tumour response to PRMT5 inhibition through its role in regulating cellular splicing” (Sci Rep, 2018).

Activity calls are given as the source filed them. The rule behind the calls is not given here.

For one assay, the system named is MDA-MB-468. Put plainly: Induction of cell cycle arrest in human MDA-MB-468 cells assessed as increase in 4n cell population measured upto 5000 nM measured for 7 to 10 days by propidium iodide staining based flow cytometric analysis. The conditions noted are these: time 7-10 day. The format is functional. (In general: A flow cytometer gives signals particle by particle.)

Assay [1] addresses E3 ubiquitin-protein ligase Mdm2 (Homo sapiens) (UniProt Q00987). Nature of the assay: In vivo inhibition of PRMT5 in human Z138 cells xenografted in mouse assessed as increase in MDM2 expression at 100 mg/kg, po BID measured for 7 days. The format is functional, organism-based. Conditions: Z-138, time 7.0 day.
A further assay deals with NCI-H295R. Put plainly: Antiproliferative activity against human NCI-H295R cells assessed as cell growth inhibition incubated for 10 days. The format is functional. The conditions noted are these: 240 h, time 10 day.
Another assay has as its system EM-2. Put plainly: Antiproliferative activity against human EM-2 cells assessed as cell growth inhibition incubated for 10 days. The format is functional. The conditions noted are these: EM-2, 240 h, time 10 day. The procedure, abridged: (§1)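 Outsourced panel run in 384-well plates. Cells were grown in RPMI-1640/10% FBS or a special medium at 37°C, 5% CO2. Compound was added 24 h after seeding as a 10-point, 3.16-fold series in 0.1% DMSO. Medium was refreshed and cells re-dosed at 168 h, with a time-zero plate kept. At 240 h cells were fixed, nuclei stained and imaged. gIC50 is growth midway between untreated and time zero, from a 4-parameter fit.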

The subject of another assay is MEG-01. Put plainly: Antiproliferative activity against human MEG-01 cells assessed as cell growth inhibition incubated for 10 days. The format is functional. The conditions noted are these: MEG-01, 240 h, time 10 day.
A further assay deals with COLO 205. Put plainly: Antiproliferative activity against human COLO 205 cells assessed as cell growth inhibition incubated for 10 days. The format is functional. Conditions: COLO 205, 240 h, time 10 day. The procedure, abridged: (§2)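 Cells kept in RPMI-1640 with 10% FBS, 2 mM L-alanyl-L-glutamine and 1 mM Na pyruvate (or a special medium) at 37°C, 5% CO2. Compound added 24 h after seeding, 10 concentrations in 3.16-fold dilution, 0.1% DMSO final. Medium replaced and cells re-dosed at 168 h; 240 h incubation. Nuclei fixed, dye-stained and imaged. gIC50 = growth midway between untreated and time-zero cell counts, from a 4-parameter fit.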

A further assay relates to HEC-1-A. Put plainly: Antiproliferative activity against human HEC-1-A cells assessed as cell growth inhibition incubated for 10 days. The format is functional. Conditions: 240 h, time 10 day. The procedure, abridged:
as §1

In assay [2] the test system is KATO III stomach cancer cell line. Put plainly: Antiproliferative activity against human KATO III stomach cancer cell line assessed as cell growth inhibition incubated for 10 days. The format is functional. The conditions noted are these: 240 h, time 10 day. The procedure, abridged: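 Eurofins-panel 10-day assay in 384-well plates. Cells grown in RPMI-1640 with 10% FBS, 2 mM L-alanyl-L-glutamine and 1mM Na pyruvate, or a special medium, at 37°C in 5% CO₂. Compound added 24 h after seeding, 10-point 3.16-fold series in 0.1% DMSO. Medium replaced and compound re-dosed at 168 h. Nuclei fixed and stained after 240 h, then imaged to give a relative cell count. gIC50 is the concentration giving growth midway between untreated and time-zero counts, from a 4-parameter fit.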

The subject of a further assay is Hs746T. Put plainly: Antiproliferative activity against human Hs746T cells assessed as cell growth inhibition incubated for 10 days. Conditions: 240 h, time 10 day. The format is functional. In a few lines: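 Eurofins panel, 384-well. Cells kept in RPMI-1640 with 10% FBS, 2 mM L-alanyl-L-glutamine and 1 mM Na pyruvate, or in a special medium, at 37°C under 5% CO2. Compound added 24 h after seeding as 10 concentrations in 3.16-fold steps, 0.1% DMSO final. Medium replaced and compound re-dosed at 168 h. After 240 h, cells fixed and nuclei stained for imaging. gIC50 = growth midway between untreated cells and time-zero count.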

A further assay concerns U-87 MG. Put plainly: Antiproliferative activity against human U-87 MG cells assessed as cell growth inhibition incubated for 10 days. The format is functional, U-87MG ATCC. The conditions noted are these: 240 h, time 10 day.
The subject of the next assay is G-402. Nature of the assay: Antiproliferative activity against human G-402 cells assessed as cell growth inhibition incubated for 10 days. The format is functional. The conditions noted are these: G-402, 240 h, time 10 day. The procedure, abridged:
as §1

A further assay has as its system MeWo. Nature of the assay: Antiproliferative activity against human MeWo cells assessed as cell growth inhibition incubated for 10 days. The format is functional. Conditions: 240 h, time 10 day.
The next assay relates to SK-MEL-28. Nature of the assay: Antiproliferative activity against human SK-MEL-28 cells assessed as cell growth inhibition incubated for 10 days. The format is functional. Conditions: SK-MEL-28, 240 h, time 10 day.
The next assay concerns RPMI-7951. Put plainly: Antiproliferative activity against human RPMI-7951 cells assessed as cell growth inhibition incubated for 10 days. The format is functional. Conditions: RPMI-7951, 240 h, time 10 day.
In another assay the test system is MC-IXC. Nature of the assay: Antiproliferative activity against human MC-IXC cells assessed as cell growth inhibition incubated for 10 days. The format is functional. The conditions noted are these: 240 h, time 10 day.
The next assay concerns NCI-H596. Put plainly: Antiproliferative activity against human NCI-H596 cells assessed as cell growth inhibition incubated for 10 days. The format is functional. The conditions noted are these: NCI-H596, 240 h, time 10 day.
A further assay relates to NCI-H441. Nature of the assay: Antiproliferative activity against human NCI-H441 cells assessed as cell growth inhibition incubated for 10 days. The format is functional. Conditions: NCI-H441, 240 h, time 10 day.
The test system of the next assay is SK-MES-1. Put plainly: Antiproliferative activity against human SK-MES-1 cells assessed as cell growth inhibition incubated for 10 days. The format is functional. Conditions: SK-MES-1, 240 h, time 10 day.
A further assay deals with NCI-H661. Nature of the assay: Antiproliferative activity against human NCI-H661 cells assessed as cell growth inhibition incubated for 10 days. The format is functional. The conditions noted are these: NCI-H661, 240 h, time 10 day.
In the next assay the test system is A549. Put plainly: Antiproliferative activity against human A549 cells assessed as cell growth inhibition incubated for 10 days. The conditions noted are these: A549, 240 h, time 10 day. The format is functional. The procedure, abridged: as §2
The subject of a further assay is ASPC1. Put plainly: Antiproliferative activity against human ASPC1 cells assessed as cell growth inhibition incubated for 10 days. The format is functional. The conditions noted are these: ASPC1, 240 h, time 10 day. In a few lines:
as §2

The nature of assay [3]: Antiproliferative activity against human BC1 cell line assessed as cell growth inhibition incubated for 10 days. The format is functional. Conditions: BC1, 240 h, time 10 day. In a few lines: as §2
A further assay relates to PC-3. Put plainly: Antiproliferative activity against human PC-3 cells assessed as cell growth inhibition incubated for 10 days. The format is functional. The conditions noted are these: PC-3, 240 h, time 10 day.
For the next assay, the system named is DU-145. Nature of the assay: Antiproliferative activity against human DU-145 cells assessed as cell growth inhibition incubated for 10 days. The format is functional. Conditions: DU-145, 240 h, time 10 day. In a few lines: as §1
For the next assay, the system named is LNCaP. Put plainly: Antiproliferative activity against human LNCaP cells assessed as cell growth inhibition incubated for 10 days. The conditions noted are these: 240 h, time 10 day. The format is functional.
The test system of another assay is Y79. Put plainly: Antiproliferative activity against human Y79 cells assessed as cell growth inhibition incubated for 10 days. The format is functional. Conditions: Y79, 240 h, time 10 day.
The test system of the next assay is SHP77. Put plainly: Antiproliferative activity against human SHP77 cells assessed as cell growth inhibition incubated for 10 days. The format is functional. Conditions: SHP77, 240 h, time 10 day.
The next assay concerns CGTH-W-1. Put plainly: Antiproliferative activity against human CGTH-W-1 cells assessed as cell growth inhibition incubated for 10 days. The format is functional. The conditions noted are these: CGTH-W-1, 240 h, time 10 day. In a few lines: as §2
The next assay concerns SW 954. Nature of the assay: Antiproliferative activity against human SW 954 cells assessed as cell growth inhibition incubated for 10 days. The format is functional. The conditions noted are these: SW 954, 240 h, time 10 day.
Assay [4] concerns the target Protein arginine N-methyltransferase 5 (Homo sapiens) (UniProt O14744). Put plainly: Inhibition of PRMT5 in human Z138 cells assessed as full length MDM4 splicing at 200 to 1000 nM incubated for 3 days by RT-PCR analysis. The format is cell-based. Conditions: dose 200-1000 nM, time 3.0 day.

Sequence of Protein arginine N-methyltransferase 5 (Homo sapiens) (O14744 whole entry): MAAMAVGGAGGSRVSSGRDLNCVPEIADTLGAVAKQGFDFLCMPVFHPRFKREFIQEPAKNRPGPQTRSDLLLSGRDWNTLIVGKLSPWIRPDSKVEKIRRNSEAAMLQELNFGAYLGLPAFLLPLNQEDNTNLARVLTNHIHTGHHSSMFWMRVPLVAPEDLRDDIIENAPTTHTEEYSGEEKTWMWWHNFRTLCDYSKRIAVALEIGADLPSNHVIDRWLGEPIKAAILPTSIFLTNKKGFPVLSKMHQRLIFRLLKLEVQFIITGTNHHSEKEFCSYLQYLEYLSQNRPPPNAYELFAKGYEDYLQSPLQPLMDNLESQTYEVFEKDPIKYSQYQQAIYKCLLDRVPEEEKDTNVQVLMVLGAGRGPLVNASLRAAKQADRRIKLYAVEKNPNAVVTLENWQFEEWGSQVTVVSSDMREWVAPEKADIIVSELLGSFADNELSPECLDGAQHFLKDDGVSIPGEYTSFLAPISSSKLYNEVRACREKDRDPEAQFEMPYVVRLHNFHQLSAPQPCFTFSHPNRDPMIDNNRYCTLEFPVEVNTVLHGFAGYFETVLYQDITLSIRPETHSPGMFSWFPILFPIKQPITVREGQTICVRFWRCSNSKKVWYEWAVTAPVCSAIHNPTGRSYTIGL
Sequence of E3 ubiquitin-protein ligase Mdm2 (Homo sapiens) (Q00987 whole entry, looked up): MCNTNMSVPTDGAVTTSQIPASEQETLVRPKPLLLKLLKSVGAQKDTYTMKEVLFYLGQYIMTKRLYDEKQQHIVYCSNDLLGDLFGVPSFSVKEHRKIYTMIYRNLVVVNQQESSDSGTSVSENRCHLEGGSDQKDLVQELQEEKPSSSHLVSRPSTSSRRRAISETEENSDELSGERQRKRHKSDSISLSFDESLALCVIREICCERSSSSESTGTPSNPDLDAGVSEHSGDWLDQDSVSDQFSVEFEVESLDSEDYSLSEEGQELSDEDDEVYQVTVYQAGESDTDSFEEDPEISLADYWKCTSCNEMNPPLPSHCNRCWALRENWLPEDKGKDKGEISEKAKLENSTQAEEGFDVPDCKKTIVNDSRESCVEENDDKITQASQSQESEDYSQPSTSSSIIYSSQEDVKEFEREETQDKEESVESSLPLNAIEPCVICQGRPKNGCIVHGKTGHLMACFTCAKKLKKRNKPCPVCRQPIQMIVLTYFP

Regarding `CC(=O)N1CCC(Nc2cc(C(=O)NC[C@H](O)CN3CCc4ccccc4C3)ncn2)CC1` [PEMRAMETOSTAT], the result in the assay with MDA-MB-468 was Active. Besides, the inhibition result in assay [1] was “Active”.

As a reminder, the GI50 is the concentration at which growth is held to half of that of the control. Turning to `O=C(NC[C@H](O)CN1CCc2ccccc2C1)c1ccnc(NC2CCC2)c1`, the GI50 is 10000 nM with NCI-H295R; 94 nM in the assay with EM-2; 10000 nM in the assay on MEG-01; 10000 nM in the assay with COLO 205; 2440 nM in the assay on HEC-1-A; 16.7 nM in assay [2]. In addition, the GI50 in the assay on Hs746T was determined as 171 nM; in the assay with U-87 MG, 67.6 nM; with G-402, 99.7 nM; in the assay on MeWo, 249 nM; in the assay on SK-MEL-28 it was 239 nM; in the assay with RPMI-7951, 44.2 nM. Further, the GI50 with MC-IXC amounted to 615 nM; with NCI-H596, 188 nM; in the assay on NCI-H441, 556 nM; in the assay on SK-MES-1 it was 807 nM; with NCI-H661 it was 152 nM; with A549 it was 80.9 nM. In addition, the GI50 in the assay on ASPC1 was found to be 302 nM; in assay [3], 69.6 nM; in the assay on PC-3, 873 nM; in the assay with DU-145, 151 nM; with LNCaP it was 2930 nM; with Y79, 113 nM. The values for the GI50 with SHP77, in the assay with CGTH-W-1 and with SW 954 were 152 nM, 82.2 nM and 10000 nM, respectively. Also, the inhibition entry in [4] was “Active”.
